For data set [1], the system named is SH-SY5Y. The data set can be described thus: Neuroprotective activity against H2O2-induced cell death in human SH-SY5Y cells assessed as cell viability at 1 to 4 uM preincubated for 2 hrs followed by H2O2-challenge by MTT assay (reference value: 45.73%). It is filed as functional. A general note: Formazan colour is commonly taken as a measure of viable cells.

The target in data set [2] is Voltage-gated inwardly rectifying potassium channel KCNH2 (Homo sapiens, UniProt Q12809). The data set is described as follows: Inhibition of human ERG stably expressed in CHO cells at -80 mV by automated Qpatch electrophysiological assay. It is filed as cell-based. (In patch-clamp work, channel activity is measured electrically.)
Voltage-gated inwardly rectifying potassium channel KCNH2, sequence (Q12809 whole entry, the tested form may be a part): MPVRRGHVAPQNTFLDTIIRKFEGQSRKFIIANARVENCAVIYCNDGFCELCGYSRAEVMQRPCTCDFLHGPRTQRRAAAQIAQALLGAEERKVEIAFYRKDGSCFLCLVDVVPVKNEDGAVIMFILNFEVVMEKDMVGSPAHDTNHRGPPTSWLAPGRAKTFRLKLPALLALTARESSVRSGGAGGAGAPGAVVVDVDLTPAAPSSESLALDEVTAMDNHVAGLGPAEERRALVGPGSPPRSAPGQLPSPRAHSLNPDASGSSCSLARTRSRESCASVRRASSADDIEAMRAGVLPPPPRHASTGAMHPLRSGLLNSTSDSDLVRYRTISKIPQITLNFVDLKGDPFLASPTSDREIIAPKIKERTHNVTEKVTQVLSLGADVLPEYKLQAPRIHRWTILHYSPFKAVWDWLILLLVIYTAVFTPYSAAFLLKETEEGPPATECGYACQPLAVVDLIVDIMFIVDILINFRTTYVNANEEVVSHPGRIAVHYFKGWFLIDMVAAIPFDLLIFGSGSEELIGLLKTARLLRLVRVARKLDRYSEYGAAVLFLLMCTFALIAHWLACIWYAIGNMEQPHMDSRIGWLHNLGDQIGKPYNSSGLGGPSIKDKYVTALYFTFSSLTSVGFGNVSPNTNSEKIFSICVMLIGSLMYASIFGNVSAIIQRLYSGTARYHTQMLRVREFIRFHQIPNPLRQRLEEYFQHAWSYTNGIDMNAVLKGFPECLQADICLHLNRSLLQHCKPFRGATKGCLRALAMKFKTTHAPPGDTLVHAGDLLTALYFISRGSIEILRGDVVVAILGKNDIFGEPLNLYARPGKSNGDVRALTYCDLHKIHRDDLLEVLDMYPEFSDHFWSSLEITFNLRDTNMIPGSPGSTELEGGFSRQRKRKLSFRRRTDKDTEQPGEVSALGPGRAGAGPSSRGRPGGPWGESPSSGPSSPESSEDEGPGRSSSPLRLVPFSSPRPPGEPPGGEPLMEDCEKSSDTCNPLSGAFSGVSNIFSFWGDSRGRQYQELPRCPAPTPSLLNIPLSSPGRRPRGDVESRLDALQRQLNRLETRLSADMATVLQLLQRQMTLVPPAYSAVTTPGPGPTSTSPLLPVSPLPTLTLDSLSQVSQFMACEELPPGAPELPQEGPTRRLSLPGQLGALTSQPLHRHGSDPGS
The subject of data set [3] is Rattus norvegicus. The data set is described as follows: Neuroprotective activity in Sprague-Dawley rat model of middle cerebral artery occlusion-induced ischemia-reperfusion injury assessed as infarction volume at 3 mg/kg, iv by TTC staining based assay (reference value: 39%). It is filed as functional. In outline:
(§1)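 Male Sprague-Dawley rats under chloral hydrate (400 mg/kg, i.p.); nylon monofilament through the left internal carotid artery occluded the MCA origin for 2 h, then was withdrawn for reperfusion. Drug in 0.9% saline was injected via the tail vein immediately after reperfusion. After 24 h, 2 mm coronal sections were stained with 1% TTC at 37 °C for 15 min and fixed in 4% paraformaldehyde. Infarct % = (normal hemisphere − non-infarcted ischemic hemisphere)/normal hemisphere ×100. n=15-18, mean ± SEM.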

Data set [4] has as its system Rattus norvegicus. The data set can be described thus: Neuroprotective activity in iv dosed Sprague-Dawley rat model of middle cerebral artery occlusion-induced ischemia-reperfusion injury assessed as concentration required to reduce infarction volume to < 26% by TTC staining based assay. It is filed as functional. In outline:
as §1

A further data set deals with MRC5. The data set is described as follows: Cytotoxicity against human MRC5 cells assessed as reduction in cell viability measured after 72 hrs by CCK8 assay. It is filed as cell-based. Conditions: MRC5, 72 h. In outline:
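MRC-5 cells grown in MEM with 10% FBS, NEAA, 5% CO2 at 37 °C; seeded 7000 cells/well, treated at several concentrations for 72 h. Viability by CCK-8 absorbance at 450 nm, expressed as % of vehicle-treated cells; IC50 reported as mean ± SD.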

Data set [5] in a line: Half life in mouse liver microsomes at 1 uM in presence of NADPH by LC-MS/MS analysis. It is filed as ADME, Microsome. For orientation: Liver microsomes are a subcellular fraction often used to study metabolism.
Data set [6] can be described thus: Solubility of the compound in […] incubated for 24 hrs by HPLC analysis. It is filed as physicochemical.
Data set [7] relates to SH-SY5Y. The data set is described as follows: Cytotoxicity against human SH-SY5Y cells assessed as reduction in cell viability measured after 24 hrs by MTT assay. It is filed as cell-based. In outline: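 SH-SY5Y cells (1:1 MEM/F12, 10% FBS) seeded 3 × 10^4 cells/well, grown 24 h, then exposed without insult for 24 h to 1.56–100 µM or to 1 and 10 µM (DMSO stock diluted in medium). MTT read at 490 nm; viability as % of untreated control.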

The test system of data set [8] is SH-SY5Y. The data set is described as follows: Neuroprotective activity against oxygen-glucose deprivation-induced morphological changes in human SH-SY5Y cells assessed as suppression of cell shrinkage […] and measured after 24 hrs by microscopic analysis. It is filed as functional, cell-based.
Data set [9] relates to SH-SY5Y. The data set can be described thus: Neuroprotective activity against oxygen-glucose deprivation-induced morphological changes in human SH-SY5Y cells assessed as suppression of neurite disappearance […] and measured after 24 hrs by microscopic analysis. It is filed as functional, cell-based.
For data set [10], the system named is SH-SY5Y. The data set can be described thus: Neuroprotective activity against oxygen-glucose deprivation-induced apoptosis in human SH-SY5Y cells assessed as viable cells at 4 uM preincubated for 2 hrs followed by OGD-challenge and measured after 24 hrs by Annexin V-FITC/propidium iodide staining-based flow cytometric method (reference value: 48.2%). As to conditions: read-out: Activity. It is filed as functional.

Data set [11] has as its system Rattus norvegicus. The data set can be described thus: Neuroprotective activity in Sprague-Dawley rat model of middle cerebral artery occlusion-induced ischemia-reperfusion injury assessed as infarction volume at 0.3 mg/kg, iv by TTC staining based assay (reference value: 39%). It is filed as functional. A digest of the protocol:
as §1

For data set [12], the system named is SH-SY5Y. The data set is described as follows: Neuroprotective activity against oxygen-glucose deprivation-induced apoptosis in human SH-SY5Y cells assessed as necrotic cells at 4 uM preincubated for 2 hrs followed by OGD-challenge and measured after 24 hrs by Annexin V-FITC/propidium iodide staining-based flow cytometric method (reference value: 6.46%). It is filed as functional.

The subject of data set [13] is SH-SY5Y. The data set can be described thus: Neuroprotective activity against oxygen-glucose deprivation-induced apoptosis in human SH-SY5Y cells assessed as early apoptotic cells at 4 uM preincubated for 2 hrs followed by OGD-challenge and measured after 24 hrs by Annexin V-FITC/propidium iodide staining-based flow cytometric method (reference value: 17.1%). It is filed as functional.

The subject of data set [14] is SH-SY5Y. The data set can be described thus: Neuroprotective activity against oxygen-glucose deprivation-induced morphological changes in human SH-SY5Y cells assessed as suppression of bright cell body appearance preincubated for 2 hrs followed by OGD-challenge and measured after 24 hrs by microscopic analysis. It is filed as functional, cell-based. A digest of the protocol:
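SH-SY5Y cells treated immediately before 2 h OGD (glucose/serum-free, hypoxia chamber, 37 °C), then reoxygenated; morphology (neurites, cell body, cell number) inspected by light microscopy 24 h after insult.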

The test system of another data set is HT-22. The data set is described as follows: Neuroprotective activity against glutamate-induced cell death in mouse HT22 cells assessed as increase in cell viability up to 4 uM preincubated for 2 hrs followed by glutamate-challenge and measured after 24 hrs by MTT assay. It is filed as functional, cell-based. A digest of the protocol:
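HT22 mouse hippocampal cells (DMEM, 10% FBS) seeded 5×10^4 cells/ml and grown 12 h. Compound added for 2 h, then 10 mM L-glutamic acid hydrochloride for 24 h. Viability by MTT at 490 nm as % of control; mean ± SD, n = 3.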

Data set [15] concerns Rattus norvegicus. The data set can be described thus: Neuroprotective activity in Sprague-Dawley rat model of middle cerebral artery occlusion-induced ischemia-reperfusion injury assessed as infarction volume at 1 mg/kg, iv by TTC staining based assay (reference value: 39%). It is filed as functional. In outline: as §1
In data set [16] the test system is Rattus norvegicus. The data set is described as follows: Neuroprotective activity in Sprague-Dawley rat model of middle cerebral artery occlusion-induced ischemia-reperfusion injury assessed as reduction in disease severity score at 1 mg/kg, iv measured 24 hrs post-reperfusion. It is filed as functional, organism-based. A digest of the protocol: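 Male Sprague-Dawley rats anesthetized with chloral hydrate (400 mg/kg i.p.); left MCA occluded by intraluminal nylon suture for 2 h, then withdrawn. Compound in 0.9% saline given by tail vein immediately after reperfusion; body temperature held at 37.0 ± 0.5 °C. mNSS scored 24 h later; n = 15–18, mean ± SEM.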

In data set [17] the test system is SH-SY5Y. The data set can be described thus: Neuroprotective activity against oxygen-glucose deprivation-induced apoptosis in human SH-SY5Y cells assessed as late apoptotic cells at 4 uM preincubated for 2 hrs followed by OGD-challenge and measured after 24 hrs by Annexin V-FITC/propidium iodide staining-based flow cytometric method (reference value: 28.2%). It is filed as functional.

Data set [18] concerns SH-SY5Y. The data set can be described thus: Neuroprotective activity against oxygen-glucose deprivation-induced morphological changes in human SH-SY5Y cells assessed as increase in cell number added immediately before OGD-challenge and measured after 24 hrs by microscopic analysis.

Active and inactive are the calls of the source. No cut-off for these calls is given here. Bounds are passed on as bounds.

From ChEMBL document CHEMBL4321877, “Development of Novel N-hydroxypyridone Derivatives as Potential Anti-Ischemic Stroke Agents” (J Med Chem, 2020) come the findings set out here.

On to `Cc1cc(C2CCCCC2)n(O)c(=O)c1.NCCO` [CICLOPIROX OLAMINE], for which the Activity entry is “<=80%” in the data set with SH-SY5Y [1], 26% in the data set with Rattus norvegicus [3] and 3 mg/kg with Rattus norvegicus [4]. Also, the half-maximal inhibitory concentration (IC50) in data set [2] is more than 40 µM; in the data set with MRC5 it was 23.5 µM; in the data set with SH-SY5Y [7], more than 100 µM. The half-life at 1 µM in [5] came out at 0.886 h. This compound also returned a solubility in [6] (buffer, 24 h) of 6.82 mg/mL.

`Cc1cc([C@@H]2C[C@@H]3CC[C@H]2C3)n(O)c(=O)c1.NCCO`: the result in the data set with SH-SY5Y [8], with SH-SY5Y [9], in the data set on SH-SY5Y [14], in the data set on HT-22, in the data set on Rattus norvegicus [16] and with SH-SY5Y [18] was Active. Further, the Activity entry in the data set on SH-SY5Y [1] is “<=80%”; in the data set on Rattus norvegicus [11], 25%; in the data set with Rattus norvegicus [4], 0.3 mg/kg; with SH-SY5Y [12], 4.87%; in the data set on SH-SY5Y [13] it was 9.36%; in the data set with Rattus norvegicus [15], 23%. The Activity with SH-SY5Y [17] is given as 16%. The viability at 4 µM in the data set on SH-SY5Y [10] was determined as 69.8%. In addition, the figures for the IC50 (in data set [2]; with MRC5; in the data set on SH-SY5Y [7]) were more than 40 µM, 23.6 µM and more than 100 µM, respectively. Moreover, the half-life at 1 µM in data set [5] turned out to be 1.53 h. Moreover, in data set [6], the concentration in solution (solubility at 24 h) came to 10.9 mg/mL.

As usually defined, the IC50 is the point on the concentration scale where inhibition reaches its midpoint. The term half-life denotes the time in which the quantity being followed falls by half. The solubility is the dissolved amount per volume that the medium holds. High values mean a readily soluble substance, low ones a poorly soluble substance.
